Assay [1] addresses T1, Polyunsaturated fatty acid lipoxygenase ALOX15 (Homo sapiens, UniProt P16050).
T1 sequence (P16050 whole entry): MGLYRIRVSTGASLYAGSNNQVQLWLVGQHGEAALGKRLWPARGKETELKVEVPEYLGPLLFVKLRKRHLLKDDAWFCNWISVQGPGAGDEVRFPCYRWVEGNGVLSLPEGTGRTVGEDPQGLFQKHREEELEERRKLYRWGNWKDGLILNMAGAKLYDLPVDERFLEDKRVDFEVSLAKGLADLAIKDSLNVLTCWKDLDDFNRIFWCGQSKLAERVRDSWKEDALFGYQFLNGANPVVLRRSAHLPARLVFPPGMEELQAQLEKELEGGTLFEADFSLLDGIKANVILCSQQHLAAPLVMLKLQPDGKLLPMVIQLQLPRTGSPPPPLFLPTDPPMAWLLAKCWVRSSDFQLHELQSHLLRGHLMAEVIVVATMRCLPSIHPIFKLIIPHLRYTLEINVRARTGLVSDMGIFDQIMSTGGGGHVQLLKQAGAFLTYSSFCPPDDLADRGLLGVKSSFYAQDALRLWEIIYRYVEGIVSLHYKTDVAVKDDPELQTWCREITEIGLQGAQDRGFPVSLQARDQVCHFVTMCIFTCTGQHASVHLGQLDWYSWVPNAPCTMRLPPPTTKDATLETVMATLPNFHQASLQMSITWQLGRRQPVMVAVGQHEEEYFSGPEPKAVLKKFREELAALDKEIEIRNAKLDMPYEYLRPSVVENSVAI
Put plainly: Inhibition of recombinant N-terminal His6-tagged human reticulocyte 12/15-lipoxygenase using arachidonic acid as substrate by UV-vis spectrometric analysis.

For assay [2], the target named is T2, Polyunsaturated fatty acid lipoxygenase ALOX15 (Homo sapiens) (UniProt P16050).
T2 sequence (whole entry): T1 sequence (P16050 whole entry)
Briefly: Inhibition of recombinant N-terminal His6-tagged human reticulocyte 12/15-lipoxygenase using arachidonic acid as substrate at 25 uM by UV-vis spectrometric analysis relative to control. The essentials: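 His6-tagged human 12/15-LOX, Ni-NTA purified, at 40 nM in 25 mM HEPES pH 7.5 with 0.01% Triton X-100 and 10 μM arachidonic acid, in a stirred cuvette at 22 °C. Diene formation was followed at 234 nm, and percent inhibition at 25 μM inhibitor was calculated against the DMSO control rate.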

Assay [3] addresses T3, Polyunsaturated fatty acid lipoxygenase ALOX15 (Mus musculus) (UniProt P39654).
T3 sequence (whole entry): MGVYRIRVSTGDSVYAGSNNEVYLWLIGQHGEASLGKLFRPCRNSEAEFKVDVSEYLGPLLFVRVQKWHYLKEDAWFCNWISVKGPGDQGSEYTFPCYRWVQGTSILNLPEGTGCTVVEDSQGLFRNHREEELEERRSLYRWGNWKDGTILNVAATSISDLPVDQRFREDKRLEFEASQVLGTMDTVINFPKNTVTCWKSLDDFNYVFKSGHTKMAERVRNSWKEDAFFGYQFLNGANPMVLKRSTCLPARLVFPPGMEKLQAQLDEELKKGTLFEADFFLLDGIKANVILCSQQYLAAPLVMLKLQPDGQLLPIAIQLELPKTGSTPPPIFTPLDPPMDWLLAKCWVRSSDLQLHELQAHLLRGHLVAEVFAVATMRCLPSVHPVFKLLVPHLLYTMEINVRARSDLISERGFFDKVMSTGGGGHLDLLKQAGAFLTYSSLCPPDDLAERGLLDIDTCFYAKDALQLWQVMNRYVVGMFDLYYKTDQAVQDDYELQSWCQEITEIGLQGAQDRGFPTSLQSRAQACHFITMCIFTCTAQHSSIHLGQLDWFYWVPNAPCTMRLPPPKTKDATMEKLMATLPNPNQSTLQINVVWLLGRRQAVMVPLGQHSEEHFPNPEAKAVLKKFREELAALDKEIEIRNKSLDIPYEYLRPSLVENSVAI
Put plainly: Inhibition of 12/15-lipoxygenase in mouse HT22 cells assessed as protection against glutamate-induced cell death at 5 uM after 24 hrs by LDH release assay. Format: cell-based. Particulars: HT-22. The essentials:
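HT22 mouse hippocampal cells were grown in DMEM with 10% FBS and penicillin/streptomycin, seeded at 1 × 10^4 cells/well and treated 18 h later at 50–70% confluence. Medium was exchanged for fresh medium with 5 mM glutamate plus compound or DMSO (≤0.1% final). Death was scored as percent LDH released to the medium versus the cell extract, background-subtracted.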

The target in assay [4] is T4, Prostaglandin G/H synthase 1 (Ovis aries) (UniProt P05979).
T4 sequence (whole entry): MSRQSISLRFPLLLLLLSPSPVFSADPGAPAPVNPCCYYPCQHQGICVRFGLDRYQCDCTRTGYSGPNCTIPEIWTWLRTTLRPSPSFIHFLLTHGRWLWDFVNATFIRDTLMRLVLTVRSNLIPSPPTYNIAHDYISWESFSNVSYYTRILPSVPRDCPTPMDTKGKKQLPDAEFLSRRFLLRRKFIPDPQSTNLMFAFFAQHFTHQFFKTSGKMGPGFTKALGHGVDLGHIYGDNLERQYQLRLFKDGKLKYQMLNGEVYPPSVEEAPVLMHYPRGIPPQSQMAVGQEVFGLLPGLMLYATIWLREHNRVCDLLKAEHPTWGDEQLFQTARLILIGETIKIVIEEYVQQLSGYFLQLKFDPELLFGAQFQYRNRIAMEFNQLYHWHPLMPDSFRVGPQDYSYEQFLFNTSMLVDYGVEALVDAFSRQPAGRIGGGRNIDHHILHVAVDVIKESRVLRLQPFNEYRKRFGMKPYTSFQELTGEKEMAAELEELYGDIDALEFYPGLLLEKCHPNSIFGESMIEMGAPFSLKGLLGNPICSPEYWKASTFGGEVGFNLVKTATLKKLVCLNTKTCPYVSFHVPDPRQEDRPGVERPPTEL
Put plainly: Inhibition of ovine COX-1 using arachidonic acid as substrate assessed as consumption of oxygen at 5 uM preincubated for 5 mins followed by substrate addition by oxygen electrode-based assay relative to control. The essentials: (§1)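 COX-1 or COX-2 (2–5 μg) in 0.1 M Tris-HCl pH 8.0 with 5 mM EDTA, 2 mM phenol and 1 μM hematin at 37 °C. Inhibitor was preincubated 5 min, then 100 μM arachidonic acid was added. Oxygen consumption was read on an oxygen electrode, and percent inhibition was calculated against a DMSO control, with indomethacin as positive control.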

Assay [5] addresses T5, Prostaglandin G/H synthase 2 (Homo sapiens) (UniProt P35354).
T5 sequence (whole entry): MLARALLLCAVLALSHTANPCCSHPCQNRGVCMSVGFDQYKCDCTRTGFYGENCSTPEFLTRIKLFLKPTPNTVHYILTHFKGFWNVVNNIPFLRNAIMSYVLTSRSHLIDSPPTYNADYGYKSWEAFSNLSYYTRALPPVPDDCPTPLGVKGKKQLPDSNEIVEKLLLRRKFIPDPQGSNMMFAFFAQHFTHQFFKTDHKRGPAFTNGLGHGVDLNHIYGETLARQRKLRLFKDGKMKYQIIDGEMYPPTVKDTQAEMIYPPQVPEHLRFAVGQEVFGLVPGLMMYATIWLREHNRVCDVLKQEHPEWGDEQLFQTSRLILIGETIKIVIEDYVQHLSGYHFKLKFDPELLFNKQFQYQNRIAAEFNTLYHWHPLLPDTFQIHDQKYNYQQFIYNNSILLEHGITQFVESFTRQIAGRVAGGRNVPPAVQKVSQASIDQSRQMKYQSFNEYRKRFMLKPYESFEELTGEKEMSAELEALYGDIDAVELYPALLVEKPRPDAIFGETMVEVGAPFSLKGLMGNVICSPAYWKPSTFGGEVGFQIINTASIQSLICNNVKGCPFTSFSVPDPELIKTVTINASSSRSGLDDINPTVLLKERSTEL
Put plainly: Inhibition of human COX-2 using arachidonic acid as substrate assessed as consumption of oxygen at 5 uM preincubated for 5 mins followed by substrate addition by oxygen electrode-based assay relative to control. The procedure, abridged: as §1

For assay [6], the target named is T6, Polyunsaturated fatty acid lipoxygenase ALOX15B (Homo sapiens, UniProt O15296).
T6 sequence (O15296 whole entry): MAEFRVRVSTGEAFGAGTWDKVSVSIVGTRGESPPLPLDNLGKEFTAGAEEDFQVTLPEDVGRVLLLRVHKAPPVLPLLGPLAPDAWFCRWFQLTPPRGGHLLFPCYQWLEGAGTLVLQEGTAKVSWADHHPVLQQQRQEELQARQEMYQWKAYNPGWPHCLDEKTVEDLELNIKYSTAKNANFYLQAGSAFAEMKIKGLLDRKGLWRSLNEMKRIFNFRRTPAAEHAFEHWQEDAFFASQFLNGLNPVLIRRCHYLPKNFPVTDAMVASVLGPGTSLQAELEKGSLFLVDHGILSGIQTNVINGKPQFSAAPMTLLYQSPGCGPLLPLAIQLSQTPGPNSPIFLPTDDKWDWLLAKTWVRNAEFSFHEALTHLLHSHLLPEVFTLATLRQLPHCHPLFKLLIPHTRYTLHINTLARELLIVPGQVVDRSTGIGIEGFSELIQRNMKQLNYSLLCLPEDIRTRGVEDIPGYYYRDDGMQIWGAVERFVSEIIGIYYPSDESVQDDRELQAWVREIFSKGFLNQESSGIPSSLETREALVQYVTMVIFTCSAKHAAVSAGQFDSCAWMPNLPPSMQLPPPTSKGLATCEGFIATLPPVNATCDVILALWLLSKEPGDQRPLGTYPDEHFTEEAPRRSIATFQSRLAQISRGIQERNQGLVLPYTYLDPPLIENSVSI
Put plainly: Inhibition of N-terminal His6-tagged human epithelial 15-lipoxygenase-2 using arachidonic acid as substrate by UV-vis spectrometric analysis.

In assay [7] the target is T7, Polyunsaturated fatty acid 5-lipoxygenase (Homo sapiens, UniProt P09917).
T7 sequence (P09917 whole entry): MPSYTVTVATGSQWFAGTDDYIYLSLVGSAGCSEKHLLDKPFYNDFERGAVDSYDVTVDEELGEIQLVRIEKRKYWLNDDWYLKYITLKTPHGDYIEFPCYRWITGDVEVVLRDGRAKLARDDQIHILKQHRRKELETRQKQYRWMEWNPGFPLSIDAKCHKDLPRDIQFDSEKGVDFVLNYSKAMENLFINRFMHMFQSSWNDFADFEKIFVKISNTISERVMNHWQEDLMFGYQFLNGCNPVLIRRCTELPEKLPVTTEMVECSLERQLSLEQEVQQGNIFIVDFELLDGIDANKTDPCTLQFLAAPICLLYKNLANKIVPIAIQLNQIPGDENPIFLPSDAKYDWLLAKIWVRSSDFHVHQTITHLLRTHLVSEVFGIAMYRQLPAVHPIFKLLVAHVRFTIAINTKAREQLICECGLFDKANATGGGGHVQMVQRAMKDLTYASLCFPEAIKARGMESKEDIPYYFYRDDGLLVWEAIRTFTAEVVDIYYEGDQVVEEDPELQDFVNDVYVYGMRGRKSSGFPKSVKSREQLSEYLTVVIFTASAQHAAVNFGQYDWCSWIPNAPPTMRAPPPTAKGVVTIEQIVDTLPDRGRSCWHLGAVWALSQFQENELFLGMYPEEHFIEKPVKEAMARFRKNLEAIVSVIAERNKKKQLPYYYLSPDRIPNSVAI
Put plainly: Inhibition of human 5-lipoxygenase using arachidonic acid as substrate by UV-vis spectrometric analysis.

SMILES strings stand for the structures. Calls of active or inactive are those of the source. No cut-off for these calls is given here. A value given as a limit tells only on which side of the number the result lay.

The values that follow come from ChEMBL document CHEMBL3259653, “Potent and selective inhibitors of human reticulocyte 12/15-lipoxygenase as anti-stroke therapies” (J Med Chem, 2014).

The term IC50 denotes the concentration at which inhibition is half-maximal. Usually inhibition stands for the percentage by which the read-out fell short of the control.

Take `CNc1oc(C2CCCC2)nc1C#N`: the IC50 in assay [1] is > 50 µM.
Regarding `N#Cc1nc(-c2cccc3ccccc23)oc1Nc1ccccc1`, in assay [2], the Imax was < 50%. Also, the IC50 in assay [1] was > 30 µM.
For `N#Cc1nc(-c2cccc3ccccc23)oc1NCc1ccccc1`, the Imax in assay [2] is < 50%. Further, in assay [1], the IC50 is > 30 µM.
Regarding `N#Cc1nc(-c2cccc3ccccc23)oc1NC1CNC1`, the IC50 in assay [1] is > 40 µM. Moreover, in assay [3], the inhibition entry is “Active”.
As for `CNc1oc(-c2cccc(Cl)c2Cl)nc1C#N`, the inhibition in assay [4] and in assay [5] was < 10% throughout.
Take `CNc1sc(-c2cccc3ccccc23)nc1C(=O)OC`: in assay [2], the Imax is < 50%.
`CNc1oc(-c2ccc(Cl)c(Cl)c2)nc1C#N`: the inhibition in assay [4] and in assay [5] was < 10% in each case.
For `CNc1oc(-c2cccc3ccccc23)nc1C(=O)OC`, the IC50 in assay [1] was > 40 µM.
`CNc1oc(-c2ccc(-c3ccccc3)cc2)nc1C#N`: the inhibition entry in assay [3] was “Active”.
For the compound `CC(C)Nc1oc(-c2cccc3ccccc23)nc1C#N`, in assay [1], the IC50 was > 40 µM.
For the compound `CNc1oc(-c2ccc3ccccc3c2)nc1C#N`, the Imax in assay [2] was < 50%.
With `CNc1oc(-c2cccc3cnccc23)nc1C#N`, the Imax in assay [2] was < 50%.
`N#Cc1nc(-c2cccc3ccccc23)oc1NC1COC1`: the IC50 in assay [1] was > 25 µM.
For the compound `CNc1nc(-c2cccc3ccccc23)ccc1C#N`, in assay [1], the half-inhibitory concentration (IC50) was > 40 µM.
For `CNc1nnc(-c2cccc3ccccc23)s1`, the IC50 in assay [1] was > 40 µM.
Take `CNc1nc(C#N)c(-c2cccc3ccccc23)o1`: the 50% inhibitory concentration (IC50) in assay [1] is > 40 µM. For the same compound, the inhibition result in assay [3] is “inactive”.
Turning to `CNc1sc(-c2cccc3ccccc23)nc1C#N`, the IC50 in assay [6] and in assay [7] was > 50 µM throughout. Also, the inhibition in assay [4] and in assay [5] was < 10% each time.
